Measured values taken from ChEMBL document CHEMBL1137742, “Facile synthesis of bis(4,5-dihydro-1H-pyrazole-1-carboxamides) and their thio-analogues of potential PGE(2) inhibitory properties” (Eur J Med Chem, 2009).

Key:
Rattus norvegicus [1] = test: Antiinflammatory activity in Wister albino rat assessed as inhibition of carrageenan-induced paw edema volume at 50 mg/kg, ip administered 1 hr before carrageenan challenge measured after 4 hrs; format: functional; settings: route intraperitoneal
How it was run: (§1)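 Wistar albino rats of either sex (pregnant females excluded), 160–190 g, 6 per group. Dosed i.p. in DMSO 1 h before 0.1 ml of 1% carrageenan in saline was injected subcutaneously into the right hind paw; DMSO-only controls. Paw volume was read by plethysmometer at 4 h against the initial volume to give oedema volume and % inhibition of oedema.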

Rattus norvegicus [2] = test: Antiinflammatory activity in Wister albino rat assessed as inhibition of carrageenan-induced paw edema volume at 50 mg/kg, ip administered 1 hr before carrageenan challenge measured after 4 hrs relative to indomethacin; format: functional; design: scale not given: the % may be the effect or the level left; settings: route intraperitoneal; how it was run: as §1
Rattus norvegicus [3] = test: Antiinflammatory activity in ip dosed Wister albino rat assessed as inhibition of carrageenan-induced paw edema volume administered 1 hr before carrageenan challenge measured after 4 hrs; format: functional; how it was run: as §1
Rattus norvegicus [4] = test: Antiinflammatory activity against carrageenan-induced inflammation in albino rat 6-day-old air pouch model assessed as inhibition of PGE2 level at 50 mg/kg, po administered prior to carrageenan challenge measured after 6 hrs; format: functional
How it was run: (§2)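 Male albino rats, 200–250 g, 6 per group. Air pouch raised by subcutaneous dorsal air: 20 ml on day 1, 10 ml two days later, 10 ml on day 5. On day 6, oral dosing in saline with a few drops of Tween 80, then 2 ml of 1% carrageenan in saline into the pouch. Exudate was aspirated 6 h later under ether, frozen at −20 °C, and PGE2 measured by ELISA (pg/ml).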

Rattus norvegicus [5] = test: Gastrointestinal toxicity in fasted albino rat assessed ulcer index at 50 mg/kg, po administered for 3 days measured after 1 hr of last dose; format: organism-based; design: dose 50 mg/kg, route oral; settings: in vivo
How it was run: (§3)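 Albino rats of either sex (pregnant excluded), 130–150 g, 6 per group, fasted 18 h. Dosed orally for 3 consecutive days in saline with a few drops of Tween 80. Killed 1 h after the last dose; stomach opened along the greater curvature, rinsed, and mucosa examined at 10× for lesions. Ulcer index computed from % incidence/10, mean ulcer number and severity.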

Rattus norvegicus [6] = test: Antiinflammatory activity in Wister albino rat assessed as inhibition of carrageenan-induced paw edema volume at 10 mg/kg, ip administered 1 hr before carrageenan challenge measured after 4 hrs; format: functional; settings: route intraperitoneal; how it was run: as §1
Rattus norvegicus [7] = test: Antiinflammatory activity in Wister albino rat assessed as inhibition of carrageenan-induced paw edema volume at 20 mg/kg, ip administered 1 hr before carrageenan challenge measured after 4 hrs; format: functional; settings: route intraperitoneal; how it was run: as §1
Rattus norvegicus [8] = test: Antiinflammatory activity against carrageenan-induced inflammation in albino rat 6-day-old air pouch model assessed as inhibition of PGE2 level at 10 mg/kg, po administered prior to carrageenan challenge measured after 6 hrs; format: functional; how it was run: as §2
Rattus norvegicus [9] = test: Gastrointestinal toxicity in fasted albino rat assessed ulcer index at 10 mg/kg, po administered for 3 days measured after 1 hr of last dose; format: organism-based; design: dose 10 mg/kg, route oral; settings: in vivo; how it was run: as §3

| Structure (SMILES) | inhibition in vivo at 50 mg/kg (Rattus norvegicus [1]) | Activity (Rattus norvegicus [2]) | ED50 (Rattus norvegicus [3]) | Activity (Rattus norvegicus [4]) | UI (Rattus norvegicus [5]) | inhibition in vivo at 10 mg/kg (Rattus norvegicus [6]) | inhibition in vivo at 20 mg/kg (Rattus norvegicus [7]) | Activity (Rattus norvegicus [8]) | UI (Rattus norvegicus [9]) |
| --- | --- | --- | --- | --- | --- | --- | --- | --- | --- |
| Cc1ccc(C2=NN(C(N)=O)C(c3ccccc3OCCOc3ccccc3C3CC(c4ccc(C)cc4)=NN3C(N)=O)C2)cc1 (stereo not given) | 22.7% | 33.6% | – | – | – | – | – | – | – |
| NC(=S)N1N=C(c2ccc(F)cc2)CC1c1ccccc1OCCOc1ccccc1C1CC(c2ccc(F)cc2)=NN1C(N)=S (stereo not given) | 48% | 71.1% | 40.8 mg/kg | 114.67 pg/mL | 11.51 | 40.9% | 43.2% | – | – |
| NC(=S)N1N=C(c2ccc(Cl)cc2)CC1c1ccccc1OCCOc1ccccc1C1CC(c2ccc(Cl)cc2)=NN1C(N)=S (stereo not given) | 55.2% | 81.8% | 34.6 mg/kg | 110.83 pg/mL | 12.16 | 50.3% | 53.7% | – | – |
| NC(=O)N1N=C(c2ccc(F)cc2)CC1c1ccccc1OCCOc1ccccc1C1CC(c2ccc(F)cc2)=NN1C(N)=O (stereo not given) | 20.8% | 30.8% | – | – | – | – | – | – | – |
| NC(=O)N1N=C(c2ccc(Cl)cc2)CC1c1ccccc1OCCOc1ccccc1C1CC(c2ccc(Cl)cc2)=NN1C(N)=O (stereo not given) | 45.3% | 67.1% | – | – | – | – | – | – | – |
| NC(=O)N1N=C(c2ccccc2)CC1c1ccccc1OCCOc1ccccc1C1CC(c2ccccc2)=NN1C(N)=O (stereo not given) | 43.2% | 64% | – | – | – | – | – | – | – |
| Cc1ccc(C2=NN(C(N)=S)C(c3ccccc3OCCOc3ccccc3C3CC(c4ccc(C)cc4)=NN3C(N)=S)C2)cc1 (stereo not given) | 36.8% | 54.5% | – | – | – | – | – | – | – |
| NC(=S)N1N=C(c2ccccc2)CC1c1ccc(OCCOc2ccc(C3CC(c4ccccc4)=NN3C(N)=S)cc2)cc1 (stereo not given) | 83.5% | 123.7% | 23.1 mg/kg | 83.33 pg/mL | 18.5 | 74.4% | 79.5% | – | – |
| NC(=S)N1N=C(c2cccs2)CC1c1ccccc1OCCOc1ccccc1C1CC(c2cccs2)=NN1C(N)=S (stereo not given) | 67.5% | 100% | 28.8 mg/kg | 96.5 pg/mL | 14.33 | 59.7% | 61.6% | – | – |
| Cc1ccc(C2=NN(C(N)=S)C(c3ccc(OCCOc4ccc(C5CC(c6ccc(C)cc6)=NN5C(N)=S)cc4)cc3)C2)cc1 (stereo not given) | 34.7% | 51.4% | – | – | – | – | – | – | – |
| NC(=S)N1N=C(c2ccccc2)CC1c1ccccc1OCCOc1ccccc1C1CC(c2ccccc2)=NN1C(N)=S (stereo not given) | 24.5% | 36.3% | – | – | – | – | – | – | – |
| COc1ccc2c(c1)c(CC(=O)O)c(C)n2C(=O)c1ccc(Cl)cc1 [INDOMETHACIN] | – | – | – | – | – | 67.5% | – | 98.33 pg/mL | 13.49 |
